test system: not listed separately; assay: Selectivity index, ratio of CC50 for MDCK cells to IC50 for Entamoeba histolytica HM-1:IMSS trophozoites; assay type: functional; settings: not given

Q: Which “Ratio CC50/IC50” value does the source give for `Cc1nc([N+](=O)[O-])cn1S(=O)(=O)c1ccc([N+](=O)[O-])cc1` here?
A: 84

Q: For `Cc1ccc(S(=O)(=O)n2cc([N+](=O)[O-])nc2C)cc1`, which “Ratio CC50/IC50” value is on record?
A: 278

Q: With `COc1ccc(S(=O)(=O)n2cc([N+](=O)[O-])nc2C)cc1` as the compound, how does the “Ratio CC50/IC50” value read?
A: 38

Q: Which “Ratio CC50/IC50” value does the source give for `Cc1nc([N+](=O)[O-])cn1S(=O)(=O)c1ccc(Cl)cc1` here?
A: 144

Q: With `Cc1nc([N+](=O)[O-])cn1CC(=O)Nc1ccc([N+](=O)[O-])cc1` as the compound, how does the “Ratio CC50/IC50” value read?
A: 52

Q: Which “Ratio CC50/IC50” value does the source give for `Cc1nc([N+](=O)[O-])cn1CC(=O)Nc1ccc(C#N)cc1` here?
A: 16

Q: For `Cc1nc([N+](=O)[O-])cn1CC(=O)Nc1cccc(C(F)(F)F)c1`, which “Ratio CC50/IC50” value is on record?
A: 15

test system: Trichomonas vaginalis; assay: Ratio of 2-methyl-4(5)-nitroimidazole IC50 to compound IC50 for Trichomonas vaginalis GT3 trophozoites; assay type: functional; settings: not given

Q: With `Cc1nc([N+](=O)[O-])cn1S(=O)(=O)c1ccc([N+](=O)[O-])cc1` as the compound, how does the “Ratio IC50” value read?
A: 14

Q: For `Cc1nc([N+](=O)[O-])cn1CC(=O)Nc1ccc(C#N)cc1`, which “Ratio IC50” value is on record?
A: 3

test system: Entamoeba histolytica; assay: Ratio of 2-methyl-4(5)-nitroimidazole IC50 to compound IC50 for Entamoeba histolytica HM-1:IMSS trophozoites; assay type: functional; settings: not given

Q: Which “Ratio IC50” value does the source give for `Cc1ccc(S(=O)(=O)n2cc([N+](=O)[O-])nc2C)cc1` here?
A: 2

test system: Trichomonas vaginalis; assay: Antiparasitic activity against Trichomonas vaginalis GT3 trophozoites after 48 hrs by […]; assay type: functional, organism-based; settings: GT3, 48 h
Procedure, shortened: (§1)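 Axenic trophozoites grown in modified TYI-S-33 with 10% calf serum and bovine bile; exposed 48 h at 37 °C to increasing compound concentrations, DMSO as negative control. Then washed, subcultured 48 h in fresh drug-free medium and counted. IC50 by Probit analysis; triplicate, repeated at least twice.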

Q: Which IC50 does the source give for `Cc1nc([N+](=O)[O-])cn1S(=O)(=O)c1ccc([N+](=O)[O-])cc1` here?
A: 2.93 µM

Q: For `Cc1ccc(S(=O)(=O)n2cc([N+](=O)[O-])nc2C)cc1`, which IC50 is on record?
A: 9.96 µM

Q: Which IC50 does the source give for `COc1ccc(S(=O)(=O)n2cc([N+](=O)[O-])nc2C)cc1` here?
A: 8.41 µM

Q: With `Cc1nc([N+](=O)[O-])cn1S(=O)(=O)c1ccc(Cl)cc1` as the compound, how does the IC50 read?
A: 7.62 µM

Q: For `Cc1nc([N+](=O)[O-])cn1CC(=O)Nc1ccc([N+](=O)[O-])cc1`, which IC50 is on record?
A: 6.63 µM

Q: With `Cc1nc([N+](=O)[O-])cn1CC(=O)Nc1ccc(C#N)cc1` as the compound, how does the IC50 read?
A: 14.2 µM

Q: Which IC50 does the source give for `Cc1nc([N+](=O)[O-])cn1CC(=O)Nc1cccc(C(F)(F)F)c1` here?
A: 67.4 µM

Q: Which IC50 does the source give for `O=C(Cn1ccnc1[N+](=O)[O-])NCc1ccccc1` [BENZNIDAZOLE] here?
A: 18.6 µM

Q: Which IC50 does the source give for `Cc1ncc([N+](=O)[O-])n1CCO` [METRONIDAZOLE] here?
A: 0.29 µM

test system: Entamoeba histolytica; assay: Amebicidal activity against Entamoeba histolytica HM-1:IMSS trophozoites after 48 hrs by […]; assay type: functional, organism-based; settings: not given; procedure, shortened: as §1

Q: With `Cc1nc([N+](=O)[O-])cn1S(=O)(=O)c1ccc([N+](=O)[O-])cc1` as the compound, how does the IC50 read?
A: 7.28 µM

Q: Which IC50 does the source give for `Cc1ccc(S(=O)(=O)n2cc([N+](=O)[O-])nc2C)cc1` here?
A: 3.55 µM

Q: Which IC50 does the source give for `COc1ccc(S(=O)(=O)n2cc([N+](=O)[O-])nc2C)cc1` here?
A: 8.56 µM

Q: Which IC50 does the source give for `Cc1nc([N+](=O)[O-])cn1S(=O)(=O)c1ccc(Cl)cc1` here?
A: 4.03 µM

Q: For `Cc1nc([N+](=O)[O-])cn1CC(=O)Nc1ccc([N+](=O)[O-])cc1`, which IC50 is on record?
A: 15.3 µM

Q: Which IC50 does the source give for `Cc1nc([N+](=O)[O-])cn1CC(=O)Nc1ccc(C#N)cc1` here?
A: 41.2 µM

Q: With `Cc1nc([N+](=O)[O-])cn1CC(=O)Nc1cccc(C(F)(F)F)c1` as the compound, how does the IC50 read?
A: 29.1 µM

Q: Which IC50 does the source give for `O=C(Cn1ccnc1[N+](=O)[O-])NCc1ccccc1` [BENZNIDAZOLE] here?
A: 4.27 µM

test system: not listed separately; assay: Selectivity index, ratio of CC50 for MDCK cells to IC50 for Trichomonas vaginalis GT3 trophozoites; assay type: functional; settings: not given

Q: Which “Ratio CC50/IC50” value does the source give for `Cc1nc([N+](=O)[O-])cn1S(=O)(=O)c1ccc([N+](=O)[O-])cc1` here?
A: 209

Q: Which “Ratio CC50/IC50” value does the source give for `Cc1ccc(S(=O)(=O)n2cc([N+](=O)[O-])nc2C)cc1` here?
A: 99

Q: For `COc1ccc(S(=O)(=O)n2cc([N+](=O)[O-])nc2C)cc1`, which “Ratio CC50/IC50” value is on record?
A: 38

Q: For `Cc1nc([N+](=O)[O-])cn1S(=O)(=O)c1ccc(Cl)cc1`, which “Ratio CC50/IC50” value is on record?
A: 76

Q: With `Cc1nc([N+](=O)[O-])cn1CC(=O)Nc1ccc([N+](=O)[O-])cc1` as the compound, how does the “Ratio CC50/IC50” value read?
A: 120

Q: With `Cc1nc([N+](=O)[O-])cn1CC(=O)Nc1ccc(C#N)cc1` as the compound, how does the “Ratio CC50/IC50” value read?
A: 47

Q: Which “Ratio CC50/IC50” value does the source give for `Cc1nc([N+](=O)[O-])cn1CC(=O)Nc1cccc(C(F)(F)F)c1` here?
A: 6

test system: Trichomonas vaginalis; assay: Ratio of Benznidazole IC50 to compound IC50 for Trichomonas vaginalis GT3 trophozoites; assay type: functional; settings: not given

Q: Which “Ratio IC50” value does the source give for `Cc1nc([N+](=O)[O-])cn1S(=O)(=O)c1ccc([N+](=O)[O-])cc1` here?
A: 6

test system: not listed separately; assay: Selectivity index, ratio of CC50 for MDCK cells to IC50 for Giardia intestinalis IMSS:0696 trophozoites; assay type: functional; settings: not given

Q: With `Cc1nc([N+](=O)[O-])cn1S(=O)(=O)c1ccc([N+](=O)[O-])cc1` as the compound, how does the “Ratio CC50/IC50” value read?
A: 82

Q: With `Cc1ccc(S(=O)(=O)n2cc([N+](=O)[O-])nc2C)cc1` as the compound, how does the “Ratio CC50/IC50” value read?
A: 71

Q: With `COc1ccc(S(=O)(=O)n2cc([N+](=O)[O-])nc2C)cc1` as the compound, how does the “Ratio CC50/IC50” value read?
A: 49

Q: With `Cc1nc([N+](=O)[O-])cn1S(=O)(=O)c1ccc(Cl)cc1` as the compound, how does the “Ratio CC50/IC50” value read?
A: 38

Q: For `Cc1nc([N+](=O)[O-])cn1CC(=O)Nc1ccc([N+](=O)[O-])cc1`, which “Ratio CC50/IC50” value is on record?
A: 52

Q: For `Cc1nc([N+](=O)[O-])cn1CC(=O)Nc1ccc(C#N)cc1`, which “Ratio CC50/IC50” value is on record?
A: 60

Q: With `Cc1nc([N+](=O)[O-])cn1CC(=O)Nc1cccc(C(F)(F)F)c1` as the compound, how does the “Ratio CC50/IC50” value read?
A: 12

test system: Giardia intestinalis; assay: Antiparasitic activity against Giardia intestinalis IMSS:0696 trophozoites after 48 hrs by […]; assay type: functional, organism-based; settings: Giardia duodenalis, IMSS:0696, 48 h; procedure, shortened: as §1

Q: With `Cc1nc([N+](=O)[O-])cn1S(=O)(=O)c1ccc([N+](=O)[O-])cc1` as the compound, how does the IC50 read?
A: 7.5 µM

Q: Which IC50 does the source give for `Cc1ccc(S(=O)(=O)n2cc([N+](=O)[O-])nc2C)cc1` here?
A: 14 µM

Q: For `COc1ccc(S(=O)(=O)n2cc([N+](=O)[O-])nc2C)cc1`, which IC50 is on record?
A: 6.55 µM

Q: Which IC50 does the source give for `Cc1nc([N+](=O)[O-])cn1S(=O)(=O)c1ccc(Cl)cc1` here?
A: 15.3 µM

Q: Which IC50 does the source give for `Cc1nc([N+](=O)[O-])cn1CC(=O)Nc1ccc([N+](=O)[O-])cc1` here?
A: 15.4 µM

Q: Which IC50 does the source give for `Cc1nc([N+](=O)[O-])cn1CC(=O)Nc1ccc(C#N)cc1` here?
A: 11.2 µM

Q: With `Cc1nc([N+](=O)[O-])cn1CC(=O)Nc1cccc(C(F)(F)F)c1` as the compound, how does the IC50 read?
A: 37.6 µM

Q: Which IC50 does the source give for `O=C(Cn1ccnc1[N+](=O)[O-])NCc1ccccc1` [BENZNIDAZOLE] here?
A: 22.6 µM

Q: With `Cc1ncc([N+](=O)[O-])n1CCO` [METRONIDAZOLE] as the compound, how does the IC50 read?
A: 5.36 µM

test system: Giardia intestinalis; assay: Ratio of 2-methyl-4(5)-nitroimidazole IC50 to compound IC50 for Giardia intestinalis IMSS:0696 trophozoites; assay type: functional, Giardia duodenalis; settings: not given

Q: With `Cc1nc([N+](=O)[O-])cn1S(=O)(=O)c1ccc([N+](=O)[O-])cc1` as the compound, how does the “Ratio IC50” value read?
A: 2

Q: With `COc1ccc(S(=O)(=O)n2cc([N+](=O)[O-])nc2C)cc1` as the compound, how does the “Ratio IC50” value read?
A: 2

test system: Giardia intestinalis; assay: Ratio of Benznidazole IC50 to compound IC50 for Giardia intestinalis IMSS:0696 trophozoites; assay type: functional, Giardia duodenalis; settings: not given

Q: For `Cc1nc([N+](=O)[O-])cn1S(=O)(=O)c1ccc([N+](=O)[O-])cc1`, which “Ratio IC50” value is on record?
A: 2

Q: For `COc1ccc(S(=O)(=O)n2cc([N+](=O)[O-])nc2C)cc1`, which “Ratio IC50” value is on record?
A: 2

Q: Which “Ratio IC50” value does the source give for `Cc1nc([N+](=O)[O-])cn1CC(=O)Nc1ccc(C#N)cc1` here?
A: 2

test system: not listed separately; assay: Cytotoxicity against MDCK cells after 72 hrs by MTT assay; assay type: cell-based, Canis lupus familiaris; settings: dog
Procedure, shortened: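 MDCK cells in DMEM with 10% FBS and penicillin/streptomycin, 37 °C, 5% CO2. 1.5×10⁴ cells/well seeded; above 80% confluence, medium replaced and compounds added from 6.25 upward, DMSO final 0.05%. After 72 h, MTT added for 4 h at 37 °C. Formazan dissolved in acidified isopropanol (0.4 N HCl), OD 540 nm; untreated cells as negative control; CC50 calculated.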

Q: With `Cc1nc([N+](=O)[O-])cn1S(=O)(=O)c1ccc([N+](=O)[O-])cc1` as the compound, how does the CC50 at 72 h read?
A: 611 µM

Q: With `Cc1ccc(S(=O)(=O)n2cc([N+](=O)[O-])nc2C)cc1` as the compound, how does the CC50 at 72 h read?
A: 988 µM

Q: With `COc1ccc(S(=O)(=O)n2cc([N+](=O)[O-])nc2C)cc1` as the compound, how does the CC50 at 72 h read?
A: 321 µM

Q: With `Cc1nc([N+](=O)[O-])cn1S(=O)(=O)c1ccc(Cl)cc1` as the compound, how does the CC50 at 72 h read?
A: 578 µM

Q: For `Cc1nc([N+](=O)[O-])cn1CC(=O)Nc1ccc([N+](=O)[O-])cc1`, which CC50 at 72 h is on record?
A: 798 µM

Q: Which CC50 at 72 h does the source give for `Cc1nc([N+](=O)[O-])cn1CC(=O)Nc1ccc(C#N)cc1` here?
A: 672 µM

Q: For `Cc1nc([N+](=O)[O-])cn1CC(=O)Nc1cccc(C(F)(F)F)c1`, which CC50 at 72 h is on record?
A: 435 µM

Q: Which CC50 at 72 h does the source give for `Cc1ncc([N+](=O)[O-])n1CCO` [METRONIDAZOLE] here?
A: 68 µM

Reference: ChEMBL document CHEMBL1152893, “Synthesis and in vitro trichomonicidal, giardicidal and amebicidal activity of N-acetamide(sulfonamide)-2-methyl-4-nitro-1H-imidazoles” (Eur J Med Chem, 2009)
